High-throughput results from PubChem.
An excerpt weighted towards active compounds, which were near 4.1% of everything screened.
T cruzi inh = T. cruzi replication inhibition; T. cruzi beta-gal in NIH3T3, luminescence, 90 h; inhibition, % (test concentration not listed); 300,000 compounds, 1.4% hits; AID 1885;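 active = mean inhibition across valid replicates above about 55%, limit read from the data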;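 note: signal also drops with host cell toxicity which is not excluded here; higher percent means less beta-gal luminescence so fewer parasites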
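Incubation – ≥90 h infection period, 3 h prior cell attachment · System – NIH/3T3 fibroblasts plus reporter T. cruzi · Doses – compound pinned at 50 nL/well, DMSO · Read-out basis – percent inhibition of parasite-derived β-gal signal · Signal – luminescent β-galactosidase signal after 60 min lysis · Also added – 5000 T. cruzi trypomastigotes/well · Medium – Low-serum DMEM with 2% FBS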
DNA FID counter = counter-screen for HCV NS3 helicase inhibitors: DNA intercalator displacement; DNA fluorescent intercalator displacement, fluorescence; AID 1845; inhibition, % at 7.9 µM; 290,000 compounds, 0.17% hits; in the data active = inhibition above about 37%;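 note: higher means more ethidium bromide displaced from hairpin DNA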
MEKK2 WT-MEK5 = raises or lowers MEK5 binding to wildtype human MEKK2 PB1 domain | bead flow cytometry, Alexa488-MEK5 binding to MEKK2 WT; actives lie on both sides | binding response (% of control), % at 10 µM | 290,000 compounds, 1.1% hits | AID 1531; in the data active = binding response below about 67% or above about 130%
MEKK2mut PB1 HTS = signal of MEK5 binding to mutant human MEKK2 PB1 domain; AID 1530; 290,000 compounds, 0.35% hits; percent response, % at 10 µM; bead flow cytometry, Alexa488-MEK5 binding to MEKK2 mutant; in the data active = percent response above about 24%, passing the limit was not always enough
NS3 helicase inh = HCV NS3 helicase inhibition | inhibition, % at 10.9 µM | NS3 helicase DNA unwinding, Cy5 molecular beacon fluorescence | 290,000 compounds, 0.56% hits;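 active = inhibition above the mean of all tested compounds plus 3 SD, set per campaign, cut at about 35% in these data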
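System: Hepatitis C virus NS3 helicase domain fragment enzyme | Reagent: Annealed dual-labelled DNA beacon duplex, ATP-started | Compound dosing: 10.9 µM single point, 0.8% DMSO | Incubation: 1 h reaction at 25 °C, ATP-initiated | Technique: Cy5 fluorescence | Evaluation: Percent inhibition from t60/t0 fluorescence ratio | Benchmarks: Low DMSO, high thioflavine S at 110 µM | Replication: Singlicate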
MEKK3 PB1 HTS = MEKK3-MEK5 PB1 interaction, increase or decrease; Q99759; bead-based flow cytometry, Alexa488-MEK5 binding to MEKK3; actives lie on both sides; 0 = blocked by unlabeled MEK5, 100 = vehicle; binding response (% of control), % at 10 µM; 290,000 compounds, 1.4% hits;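 active = binding response more than 3 SD above or below the average of its plate-row segment, actives on both sides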;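 note: Alexa488 bead fluorescence after subtracting the streptavidin-only scavenger bead signal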
Target sequence (Q99759 whole entry, looked up): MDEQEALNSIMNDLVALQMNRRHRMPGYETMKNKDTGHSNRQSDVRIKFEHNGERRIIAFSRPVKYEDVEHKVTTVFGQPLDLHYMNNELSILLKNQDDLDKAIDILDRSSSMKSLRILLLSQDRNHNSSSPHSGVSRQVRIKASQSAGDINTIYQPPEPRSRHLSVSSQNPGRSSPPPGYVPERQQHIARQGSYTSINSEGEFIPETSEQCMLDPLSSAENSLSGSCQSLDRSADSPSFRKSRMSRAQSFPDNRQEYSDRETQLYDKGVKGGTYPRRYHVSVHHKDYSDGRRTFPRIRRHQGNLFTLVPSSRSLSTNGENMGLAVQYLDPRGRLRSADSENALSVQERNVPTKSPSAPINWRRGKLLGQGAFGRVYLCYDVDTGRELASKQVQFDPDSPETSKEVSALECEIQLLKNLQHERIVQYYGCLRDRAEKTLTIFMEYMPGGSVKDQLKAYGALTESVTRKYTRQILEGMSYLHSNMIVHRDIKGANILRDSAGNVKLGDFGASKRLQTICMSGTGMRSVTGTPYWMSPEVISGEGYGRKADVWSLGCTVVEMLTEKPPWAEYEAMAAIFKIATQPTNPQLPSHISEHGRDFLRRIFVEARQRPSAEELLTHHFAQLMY
MEKK2wt confirm = raises or lowers MEK5 binding to wildtype human MEKK2, retest; 5,900 compounds, 2.4% hits; AID 1892; bead flow cytometry, Alexa488-MEK5 binding to MEKK2 WT; actives lie on both sides; binding response (% of control), % at 10 µM; shares compounds with MEKK3 PB1 HTS; in the data active = binding response below about 16% or above about 210%; inactive = in between
MEKK2mut-MEK5 = signal of MEK5 binding to mutant human MEKK2, retest | shares compounds with MEKK3 PB1 HTS | bead flow cytometry, Alexa488-MEK5 binding to MEKK2 mutant | percent response, % at 10 µM | 5,900 compounds, 2% hits | AID 1893; in the data active = percent response mostly above about 71%, no sharp cut-off; inactive = mostly below about 38%;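 note: higher means compound restores mutant binding toward wildtype level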
MEKK3-MEK5 inh = confirmation of inhibitors of MEK5 binding to human MEKK3; bead flow cytometry, Alexa488-MEK5 binding to MEKK3; stronger effect = lower value; binding response (% of control), % at 10 µM; shares compounds with MEKK3 PB1 HTS; 5,900 compounds, 1.8% hits;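 active = binding response below 72% of control, or above a set upper limit, though filed actives all read lower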
Each line names hits and unclear results; the compound was inactive in the other large screens (follow-up assays come after a bar, where shown); [ ] = dose if it differs, or a comment.

COc1ccccc1C1CCCN1Cc1nc(-c2ccc(C)s2)oc1C (stereo unspecified)	MEKK2 WT-MEK5 63[inhibitor], MEKK3 PB1 HTS 61[inhibitor] | MEKK2wt confirm inactive | MEKK2mut-MEK5 inactive | MEKK3-MEK5 inh inactive
COc1ccc(Oc2ccc(C(F)(F)F)cc2NC(=O)c2ccc(F)cc2)cc1	MEKK3 PB1 HTS 133 | MEKK2wt confirm inactive | MEKK2mut-MEK5 inactive | MEKK3-MEK5 inh inactive
CCOC(=O)c1ccc(N2C(=O)CC(Nc3ccc(O)cc3)C2=O)cc1 (stereo unspecified)	MEKK3 PB1 HTS 128 | MEKK2wt confirm inactive | MEKK2mut-MEK5 inactive | MEKK3-MEK5 inh inactive
COc1ccc(-c2nc(CS(=O)CC(=O)NCc3ccc(Cl)cc3)c(C)o2)cc1OC (stereo unspecified)	none
CNCCOCC(O)CSc1ccccc1 (stereo unspecified)	none
CCOC(=O)N1CCC(NC(=O)c2cc(COc3c(C)cccc3C)on2)CC1	none
O=C(CN1CCN(c2ccc(F)cc2)CC1)c1ccc(O)cc1O	none
CN(C)CCCNC(=O)c1cc(C(=O)c2cccc(Cl)c2Cl)c[nH]1	none
COc1ccccc1CNC(=S)Nc1ccc2nc(N3CCN(C)CC3)cc(C)c2c1	T cruzi inh 57, MEKK2 WT-MEK5 138 | MEKK2wt confirm inactive | MEKK2mut-MEK5 inactive | MEKK3-MEK5 inh inactive
COc1ccc(N2CCN(CCCNC(=O)CN3CCN(Cc4ccccc4C)C3=O)CC2)cc1	MEKK2 WT-MEK5 143 | MEKK2wt confirm inactive | MEKK2mut-MEK5 inactive | MEKK3-MEK5 inh inactive
O=C(CSc1nnc(-c2cccs2)n1Cc1ccccc1)NCc1ccc2c(c1)OCO2	MEKK3 PB1 HTS 76[inhibitor] | MEKK2wt confirm inactive | MEKK2mut-MEK5 inactive | MEKK3-MEK5 inh inactive
O=C(COC(=O)c1cccc(S(=O)(=O)Nc2ccc(F)cc2)c1)NCCN1C(=O)CSC1=O	none (no result: DNA FID counter, MEKK2 WT-MEK5, MEKK2mut PB1 HTS, NS3 helicase inh, MEKK3 PB1 HTS)
Cc1[nH]c2ccccc2c1/C=N/NC(=O)C1CC1(c1ccccc1)c1ccccc1 (stereo unspecified)	none
CCCN1CCC(=NNC(=O)CSc2cc(C)c(Br)cc2C)CC1	MEKK3 PB1 HTS 136 | MEKK2wt confirm inactive | MEKK2mut-MEK5 inactive | MEKK3-MEK5 inh inactive
N/C(=N\OC(=O)C(c1ccccc1)c1ccccc1)c1ccccn1	MEKK2 WT-MEK5 2.0[inhibitor], MEKK3 PB1 HTS 2.0[inhibitor] | MEKK2wt confirm inactive | MEKK2mut-MEK5 inactive | MEKK3-MEK5 inh inactive
Cc1c(Cl)cccc1NC(=S)NCc1cccn1C	none
COc1ccc(C(=O)C2CCCN(Cc3cnc(N4CCOCC4)s3)C2)cc1F (stereo unspecified)	none
CNC(=O)/C(C#N)=c1\s/c(=C/C(=O)OC)c(=O)n1-c1ccccc1	none
O=C(COc1c(CO)cc(Br)cc1CO)NC1CCCc2ccccc21 (stereo unspecified)	none
CCOn1c(-n2nc(C)cc2C)nc2ccccc2c1=O	none
CC[C@H](C)[C@@H](CN[C@H](C)CNC)NCCC(c1ccccc1)c1ccccc1	MEKK2 WT-MEK5 138.0 | MEKK2wt confirm inactive | MEKK2mut-MEK5 inactive | MEKK3-MEK5 inh inactive
Cc1cc(CNC(=O)COC(=O)Cn2[nH]c(=O)c3ccccc3c2=O)cc(C)c1O	none (no result: DNA FID counter, MEKK2 WT-MEK5, MEKK2mut PB1 HTS, NS3 helicase inh, MEKK3 PB1 HTS)
COc1ccc(CNC(=O)CSc2ccc(Br)cc2)cc1OC	none
COCCCNC(=O)c1ccc2c(c1)OCO2	MEKK3 PB1 HTS 67.0[inhibitor] | MEKK2wt confirm inactive | MEKK2mut-MEK5 inactive | MEKK3-MEK5 inh inactive
Cc1ccc(C)c(NC(=O)Cn2nc(-c3ccccc3)nc2-c2ccccc2)c1	none
CC(C)CCNc1nc(N)c([N+](=O)[O-])c(N2CCCCCC2)n1	none
COC(=O)C1=NN(c2ccc(Cl)cc2)C2C(=O)N(c3ccccc3OC)C(=O)C12 (stereo unspecified)	MEKK3 PB1 HTS 143.0 | MEKK2wt confirm inactive | MEKK2mut-MEK5 inactive | MEKK3-MEK5 inh inactive
Cc1ccc2[nH]cc(CCNC(=O)C3CCCO3)c2c1 (stereo unspecified)	none
CC(=O)c1cccc(CN2CCC(C(=O)Nc3ccc(Oc4cccnc4)cc3)CC2)c1	none
COC(=O)CN(C#N)c1nc(C)cc(C)n1	MEKK3 PB1 HTS 133 | MEKK2wt confirm inactive | MEKK2mut-MEK5 inactive | MEKK3-MEK5 inh inactive
O=C(CN1C(=O)c2ccccc2C1=O)NCCc1c[nH]c2ccc(Cl)cc12	none
O=C(CN1C(=O)NC2(CCCCCC2)C1=O)N1CCC(Cc2ccccc2)CC1	MEKK2 WT-MEK5 3.0[inhibitor], MEKK3 PB1 HTS 3.0[inhibitor] | MEKK2wt confirm inactive | MEKK2mut-MEK5 inactive | MEKK3-MEK5 inh inactive
Cc1cc(NCCCN2CCOCC2)n2ncc(-c3ccc(Cl)cc3)c2n1	MEKK2 WT-MEK5 147 | MEKK2wt confirm inactive | MEKK2mut-MEK5 inactive | MEKK3-MEK5 inh inactive
O=C(C[n+]1cc(-c2ccc(Cl)cc2)n2c1CCC2)Nc1nc(-c2ccccc2)cs1	MEKK2 WT-MEK5 146 | MEKK2wt confirm inactive | MEKK2mut-MEK5 inactive | MEKK3-MEK5 inh inactive
Cc1coc2c1C(=O)C(=O)c1c-2ccc2c(C)cccc12	MEKK2 WT-MEK5 138.0 (no result: DNA FID counter, NS3 helicase inh) | MEKK2wt confirm inactive | MEKK2mut-MEK5 inactive | MEKK3-MEK5 inh inactive
CCOCCCNC(=O)C(NC(=O)c1ccc2c(c1)OCO2)c1ccc(OC)cc1 (stereo unspecified)	none
COc1ccc(CNC(=S)Nc2ccc3nc(N4CCOCC4)cc(C)c3c2)cc1	none
CCCCC(CCC(=O)O)(C(=O)OCC)c1csc(Nc2ccccc2)n1 (stereo unspecified)	none
Cn1cccc1C(NC(=O)c1ccccc1)C(Cl)(Cl)Cl (stereo unspecified)	none
CN(Cc1ccco1)S(=O)(=O)c1nnc(NC(=O)c2cccc(Cl)c2)s1	none
C/C=C1\COC(C(=O)NCc2ccccc2)(C(F)(F)F)C=C1C=C1CCCCC1 (stereo unspecified)	none (no result: DNA FID counter, NS3 helicase inh)
COc1ccc(C(=O)N/C(=C\c2cn(S(=O)(=O)N(C)C)c3ccccc23)C(=O)N2CCOCC2)cc1	none
Cc1ccc(-c2nc3ccccc3c(=O)n2NC(=O)c2cccs2)cc1	MEKK3 PB1 HTS 129.0 | MEKK2wt confirm inactive | MEKK2mut-MEK5 inactive | MEKK3-MEK5 inh inactive
Cc1cc(C(=O)N/N=C/c2cc(N=Nc3ccccc3)ccc2O)n[nH]1	MEKK3 PB1 HTS 38.0[inhibitor] | MEKK2wt confirm inactive | MEKK2mut-MEK5 inactive | MEKK3-MEK5 inh inactive
CCC(NC(=O)NCc1ccccc1)(C(F)(F)F)C(F)(F)F	MEKK3 PB1 HTS 151 | MEKK2wt confirm inactive | MEKK2mut-MEK5 inactive | MEKK3-MEK5 inh inactive
